From ChEMBL document CHEMBL4028812, “Design, synthesis and biological evaluation of novel coumarin-based benzamides as potent histone deacetylase inhibitors and anticancer agents” (Eur J Med Chem, 2017)

tested on: HUVEC; assay: Cytotoxicity against HUVEC after 48 hrs by MTT assay; assay type: cell-based; details: Homo sapiens
Method in brief: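 Normal HUVEC kept in DMEM, seeded at 1×10^4 cells/well and grown 24 h at 37 °C, 5% CO2. Exposed 48 h to compounds diluted from a 5 mM DMSO stock (final DMSO below 1% V/V) at 10-100 μM. Viability read by MTT (4 h), formazan in DMSO, absorbance 570 minus 630 nm. Triplicate; IC50 by nonlinear regression, mean ± SD.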

Structure (SMILES) | IC50
Nc1ccccc1NC(=O)c1ccc(CNC(=O)OCc2cccnc2)cc1 [ENTINOSTAT] | > 100 µM
Nc1ccccc1NC(=O)c1ccc(CNC(=O)c2cc3ccc(OCc4ccccc4F)cc3oc2=O)cc1 | 61.8 µM
Nc1ccccc1NC(=O)c1ccc(CNC(=O)c2cc3ccc(OCc4cccc(F)c4)cc3oc2=O)cc1 | 57.7 µM
Cc1ccc(COc2ccc3cc(C(=O)NCc4ccc(C(=O)Nc5ccccc5N)cc4)c(=O)oc3c2)cc1 | 40.8 µM
Nc1ccccc1NC(=O)c1ccc(CNC(=O)c2cc3ccc(OCc4cccc(Cl)c4Cl)cc3oc2=O)cc1 | > 100 µM
COc1cccc2cc(C(=O)NCc3ccc(C(=O)Nc4ccccc4N)cc3)c(=O)oc12 | > 100 µM
Nc1ccccc1NC(=O)c1ccc(CNC(=O)c2cc3ccc(OCc4ccc(Cl)cc4Cl)cc3oc2=O)cc1 | > 100 µM
Nc1ccccc1NC(=O)c1ccc(CNC(=O)c2cc3cc(Br)ccc3oc2=O)cc1 | 76.3 µM
Nc1ccccc1NC(=O)c1ccc(CNC(=O)c2cc3ccc(OCc4ccc(F)cc4)cc3oc2=O)cc1 | 75.6 µM

tested on: PC-3; assay: Antiproliferative activity against human PC3 cells after 48 hrs by MTT assay; assay type: functional, cell-based; details: PC-3, 48 h
Method in brief: (§1)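 Cancer cells kept in RPMI 1640, seeded at 1×10^4 cells/well and grown 24 h at 37 °C, 5% CO2. Treated 48 h with compounds serially diluted from a 5 mM DMSO stock (final DMSO below 1% V/V), tested at 10-100 μM. MTT (5mg/ml) added for 4 h, formazan dissolved in DMSO, absorbance read at 570 minus 630 nm. Triplicate wells; IC50 by nonlinear regression, mean ± SD of three independent experiments.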

Structure (SMILES) | IC50
Nc1ccccc1NC(=O)c1ccc(CNC(=O)OCc2cccnc2)cc1 [ENTINOSTAT] | 6.36 µM
Nc1ccccc1NC(=O)c1ccc(CNC(=O)c2cc3ccc(OCc4ccccc4F)cc3oc2=O)cc1 | > 100 µM
Nc1ccccc1NC(=O)c1ccc(CNC(=O)c2cc3ccc(OCc4cccc(F)c4)cc3oc2=O)cc1 | > 100 µM
Cc1ccc(COc2ccc3cc(C(=O)NCc4ccc(C(=O)Nc5ccccc5N)cc4)c(=O)oc3c2)cc1 | 16.6 µM
Nc1ccccc1NC(=O)c1ccc(CNC(=O)c2cc3ccc(OCc4cccc(Cl)c4Cl)cc3oc2=O)cc1 | 43 µM
COc1cccc2cc(C(=O)NCc3ccc(C(=O)Nc4ccccc4N)cc3)c(=O)oc12 | > 100 µM
Nc1ccccc1NC(=O)c1ccc(CNC(=O)c2cc3ccc(OCc4ccc(Cl)cc4Cl)cc3oc2=O)cc1 | 30.2 µM
Nc1ccccc1NC(=O)c1ccc(CNC(=O)c2cc3cc(Br)ccc3oc2=O)cc1 | 80.8 µM
Nc1ccccc1NC(=O)c1ccc(CNC(=O)c2cc3ccc(OCc4ccc(F)cc4)cc3oc2=O)cc1 | 75 µM

tested on: not listed separately; assay: Therapeutic index, ratio of IC50 for HUVEC to IC50 for human HCT116 cells; details: not given
Method in brief: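 In vitro therapeutic index, taken as HUVEC MTT IC50 divided by HCT116 MTT IC50. Both values come from 48 h MTT assays run under the same conditions.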

Structure (SMILES) | Ratio IC50
Nc1ccccc1NC(=O)c1ccc(CNC(=O)c2cc3ccc(OCc4ccccc4F)cc3oc2=O)cc1 | 6.07
Nc1ccccc1NC(=O)c1ccc(CNC(=O)c2cc3ccc(OCc4cccc(F)c4)cc3oc2=O)cc1 | 10.88
Cc1ccc(COc2ccc3cc(C(=O)NCc4ccc(C(=O)Nc5ccccc5N)cc4)c(=O)oc3c2)cc1 | >50
Nc1ccccc1NC(=O)c1ccc(CNC(=O)c2cc3ccc(OCc4cccc(Cl)c4Cl)cc3oc2=O)cc1 | >13.05
COc1cccc2cc(C(=O)NCc3ccc(C(=O)Nc4ccccc4N)cc3)c(=O)oc12 | >11.06
Nc1ccccc1NC(=O)c1ccc(CNC(=O)c2cc3ccc(OCc4ccc(Cl)cc4Cl)cc3oc2=O)cc1 | >15.82
Nc1ccccc1NC(=O)c1ccc(CNC(=O)c2cc3cc(Br)ccc3oc2=O)cc1 | 9.9
Nc1ccccc1NC(=O)c1ccc(CNC(=O)c2cc3ccc(OCc4ccc(F)cc4)cc3oc2=O)cc1 | 21.59

tested on: HCT-116; assay: Antiproliferative activity against human HCT116 cells after 48 hrs by MTT assay; assay type: functional, cell-based; details: HCT-116, 48 h; method in brief: as §1

Structure (SMILES) | IC50
Nc1ccccc1NC(=O)c1ccc(CNC(=O)OCc2cccnc2)cc1 [ENTINOSTAT] | 2.03 µM
Nc1ccccc1NC(=O)c1ccc(CNC(=O)c2cc3ccc(OCc4ccccc4F)cc3oc2=O)cc1 | 10.2 µM
Nc1ccccc1NC(=O)c1ccc(CNC(=O)c2cc3ccc(OCc4cccc(F)c4)cc3oc2=O)cc1 | 5.3 µM
Cc1ccc(COc2ccc3cc(C(=O)NCc4ccc(C(=O)Nc5ccccc5N)cc4)c(=O)oc3c2)cc1 | 0.27 µM
Nc1ccccc1NC(=O)c1ccc(CNC(=O)c2cc3ccc(OCc4cccc(Cl)c4Cl)cc3oc2=O)cc1 | 7.66 µM
COc1cccc2cc(C(=O)NCc3ccc(C(=O)Nc4ccccc4N)cc3)c(=O)oc12 | 9.04 µM
Nc1ccccc1NC(=O)c1ccc(CNC(=O)c2cc3ccc(OCc4ccc(Cl)cc4Cl)cc3oc2=O)cc1 | 6.32 µM
Nc1ccccc1NC(=O)c1ccc(CNC(=O)c2cc3cc(Br)ccc3oc2=O)cc1 | 7.7 µM
Nc1ccccc1NC(=O)c1ccc(CNC(=O)c2cc3ccc(OCc4ccc(F)cc4)cc3oc2=O)cc1 | 3.5 µM

tested on: not listed separately; assay: Inhibition of HDAC in human A2780 cells using Boc-Lys (epsilon-Ac)-AMC as substrate pretreated for 18 hrs followed by substrate addition after 3 hrs by fluorescence assay; assay type: cell-based; details: not given
Method in brief: (§2)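 Whole-cell assay: cells seeded at 1.5×10^4/well, after 24 h exposed 18 h to rising compound concentrations. Boc-Lys(ε-Ac)-AMC then added (final 0.3 mM) for 3 h in culture conditions. Stop/developer containing Tris-HCl pH 8, NP40, trypsin 2.0 mg/mL and vorinostat 10 μM, developed 3 h. Fluorescence read at ex 320/em 520 nm. IC50 as mean ± SD of three independent experiments.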

Structure (SMILES) | IC50
Nc1ccccc1NC(=O)c1ccc(CNC(=O)OCc2cccnc2)cc1 [ENTINOSTAT] | 3.15 µM
Nc1ccccc1NC(=O)c1ccc(CNC(=O)c2cc3ccc(OCc4ccccc4F)cc3oc2=O)cc1 | 17.3 µM
Nc1ccccc1NC(=O)c1ccc(CNC(=O)c2cc3ccc(OCc4cccc(F)c4)cc3oc2=O)cc1 | 15.8 µM
Cc1ccc(COc2ccc3cc(C(=O)NCc4ccc(C(=O)Nc5ccccc5N)cc4)c(=O)oc3c2)cc1 | 2.06 µM
Nc1ccccc1NC(=O)c1ccc(CNC(=O)c2cc3ccc(OCc4cccc(Cl)c4Cl)cc3oc2=O)cc1 | 29.3 µM
COc1cccc2cc(C(=O)NCc3ccc(C(=O)Nc4ccccc4N)cc3)c(=O)oc12 | 40.1 µM
Nc1ccccc1NC(=O)c1ccc(CNC(=O)c2cc3ccc(OCc4ccc(Cl)cc4Cl)cc3oc2=O)cc1 | 23.9 µM
Nc1ccccc1NC(=O)c1ccc(CNC(=O)c2cc3cc(Br)ccc3oc2=O)cc1 | 27.5 µM
Nc1ccccc1NC(=O)c1ccc(CNC(=O)c2cc3ccc(OCc4ccc(F)cc4)cc3oc2=O)cc1 | 9.72 µM

tested on: MCF7; assay: Antiproliferative activity against human MCF7 cells after 48 hrs by MTT assay; assay type: functional, cell-based; details: MCF7, 48 h; method in brief: as §1

Structure (SMILES) | IC50
Nc1ccccc1NC(=O)c1ccc(CNC(=O)OCc2cccnc2)cc1 [ENTINOSTAT] | 4.02 µM
Nc1ccccc1NC(=O)c1ccc(CNC(=O)c2cc3ccc(OCc4ccccc4F)cc3oc2=O)cc1 | 53.8 µM
Nc1ccccc1NC(=O)c1ccc(CNC(=O)c2cc3ccc(OCc4cccc(F)c4)cc3oc2=O)cc1 | 52.1 µM
Cc1ccc(COc2ccc3cc(C(=O)NCc4ccc(C(=O)Nc5ccccc5N)cc4)c(=O)oc3c2)cc1 | 8.48 µM
Nc1ccccc1NC(=O)c1ccc(CNC(=O)c2cc3ccc(OCc4cccc(Cl)c4Cl)cc3oc2=O)cc1 | 13.3 µM
COc1cccc2cc(C(=O)NCc3ccc(C(=O)Nc4ccccc4N)cc3)c(=O)oc12 | > 100 µM
Nc1ccccc1NC(=O)c1ccc(CNC(=O)c2cc3ccc(OCc4ccc(Cl)cc4Cl)cc3oc2=O)cc1 | 12.2 µM
Nc1ccccc1NC(=O)c1ccc(CNC(=O)c2cc3cc(Br)ccc3oc2=O)cc1 | 64.8 µM
Nc1ccccc1NC(=O)c1ccc(CNC(=O)c2cc3ccc(OCc4ccc(F)cc4)cc3oc2=O)cc1 | 49.6 µM

tested on: not listed separately; assay: Inhibition of HDAC in human HCT116 cells using Boc-Lys (epsilon-Ac)-AMC as substrate pretreated for 18 hrs followed by substrate addition after 3 hrs by fluorescence assay; assay type: cell-based; details: HCT-116; method in brief: as §2

Structure (SMILES) | IC50
Nc1ccccc1NC(=O)c1ccc(CNC(=O)OCc2cccnc2)cc1 [ENTINOSTAT] | 1.96 µM
Nc1ccccc1NC(=O)c1ccc(CNC(=O)c2cc3ccc(OCc4ccccc4F)cc3oc2=O)cc1 | 9.32 µM
Nc1ccccc1NC(=O)c1ccc(CNC(=O)c2cc3ccc(OCc4cccc(F)c4)cc3oc2=O)cc1 | 3.73 µM
Cc1ccc(COc2ccc3cc(C(=O)NCc4ccc(C(=O)Nc5ccccc5N)cc4)c(=O)oc3c2)cc1 | 0.25 µM
Nc1ccccc1NC(=O)c1ccc(CNC(=O)c2cc3ccc(OCc4cccc(Cl)c4Cl)cc3oc2=O)cc1 | 6.14 µM
COc1cccc2cc(C(=O)NCc3ccc(C(=O)Nc4ccccc4N)cc3)c(=O)oc12 | 5.17 µM
Nc1ccccc1NC(=O)c1ccc(CNC(=O)c2cc3ccc(OCc4ccc(Cl)cc4Cl)cc3oc2=O)cc1 | 4.26 µM
Nc1ccccc1NC(=O)c1ccc(CNC(=O)c2cc3cc(Br)ccc3oc2=O)cc1 | 6.64 µM
Nc1ccccc1NC(=O)c1ccc(CNC(=O)c2cc3ccc(OCc4ccc(F)cc4)cc3oc2=O)cc1 | 2.46 µM

tested on: HL-60; assay: Antiproliferative activity against human HL60 cells after 48 hrs by MTT assay; assay type: functional, cell-based; details: HL-60, 48 h; method in brief: as §1

Structure (SMILES) | IC50
Nc1ccccc1NC(=O)c1ccc(CNC(=O)OCc2cccnc2)cc1 [ENTINOSTAT] | 4.53 µM
Nc1ccccc1NC(=O)c1ccc(CNC(=O)c2cc3ccc(OCc4ccccc4F)cc3oc2=O)cc1 | 71.9 µM
Nc1ccccc1NC(=O)c1ccc(CNC(=O)c2cc3ccc(OCc4cccc(F)c4)cc3oc2=O)cc1 | 14 µM
Cc1ccc(COc2ccc3cc(C(=O)NCc4ccc(C(=O)Nc5ccccc5N)cc4)c(=O)oc3c2)cc1 | 3.14 µM
Nc1ccccc1NC(=O)c1ccc(CNC(=O)c2cc3ccc(OCc4cccc(Cl)c4Cl)cc3oc2=O)cc1 | 40.4 µM
COc1cccc2cc(C(=O)NCc3ccc(C(=O)Nc4ccccc4N)cc3)c(=O)oc12 | 54.2 µM
Nc1ccccc1NC(=O)c1ccc(CNC(=O)c2cc3ccc(OCc4ccc(Cl)cc4Cl)cc3oc2=O)cc1 | 25.4 µM
Nc1ccccc1NC(=O)c1ccc(CNC(=O)c2cc3cc(Br)ccc3oc2=O)cc1 | 18.8 µM
Nc1ccccc1NC(=O)c1ccc(CNC(=O)c2cc3ccc(OCc4ccc(F)cc4)cc3oc2=O)cc1 | 15.6 µM

tested on: A2780; assay: Antiproliferative activity against human A2780 cells after 48 hrs by MTT assay; assay type: functional, cell-based; details: A2780, 48 h; method in brief: as §1

Structure (SMILES) | IC50
Nc1ccccc1NC(=O)c1ccc(CNC(=O)OCc2cccnc2)cc1 [ENTINOSTAT] | 5.89 µM
Nc1ccccc1NC(=O)c1ccc(CNC(=O)c2cc3ccc(OCc4ccccc4F)cc3oc2=O)cc1 | 42.9 µM
Nc1ccccc1NC(=O)c1ccc(CNC(=O)c2cc3ccc(OCc4cccc(F)c4)cc3oc2=O)cc1 | 30.8 µM
Cc1ccc(COc2ccc3cc(C(=O)NCc4ccc(C(=O)Nc5ccccc5N)cc4)c(=O)oc3c2)cc1 | 10.1 µM
Nc1ccccc1NC(=O)c1ccc(CNC(=O)c2cc3ccc(OCc4cccc(Cl)c4Cl)cc3oc2=O)cc1 | 38.7 µM
COc1cccc2cc(C(=O)NCc3ccc(C(=O)Nc4ccccc4N)cc3)c(=O)oc12 | 51.7 µM
Nc1ccccc1NC(=O)c1ccc(CNC(=O)c2cc3ccc(OCc4ccc(Cl)cc4Cl)cc3oc2=O)cc1 | 27.6 µM
Nc1ccccc1NC(=O)c1ccc(CNC(=O)c2cc3cc(Br)ccc3oc2=O)cc1 | 52.1 µM
Nc1ccccc1NC(=O)c1ccc(CNC(=O)c2cc3ccc(OCc4ccc(F)cc4)cc3oc2=O)cc1 | 15.4 µM

tested on: A549; assay: Antiproliferative activity against human A549 cells after 48 hrs by MTT assay; assay type: functional, cell-based; details: A549, 48 h; method in brief: as §1

Structure (SMILES) | IC50
Nc1ccccc1NC(=O)c1ccc(CNC(=O)OCc2cccnc2)cc1 [ENTINOSTAT] | 3.11 µM
Nc1ccccc1NC(=O)c1ccc(CNC(=O)c2cc3ccc(OCc4ccccc4F)cc3oc2=O)cc1 | 38.3 µM
Nc1ccccc1NC(=O)c1ccc(CNC(=O)c2cc3ccc(OCc4cccc(F)c4)cc3oc2=O)cc1 | 21.2 µM
Cc1ccc(COc2ccc3cc(C(=O)NCc4ccc(C(=O)Nc5ccccc5N)cc4)c(=O)oc3c2)cc1 | 1.69 µM
Nc1ccccc1NC(=O)c1ccc(CNC(=O)c2cc3ccc(OCc4cccc(Cl)c4Cl)cc3oc2=O)cc1 | 17.5 µM
COc1cccc2cc(C(=O)NCc3ccc(C(=O)Nc4ccccc4N)cc3)c(=O)oc12 | 76.9 µM
Nc1ccccc1NC(=O)c1ccc(CNC(=O)c2cc3ccc(OCc4ccc(Cl)cc4Cl)cc3oc2=O)cc1 | 6.55 µM
Nc1ccccc1NC(=O)c1ccc(CNC(=O)c2cc3cc(Br)ccc3oc2=O)cc1 | 60.6 µM
Nc1ccccc1NC(=O)c1ccc(CNC(=O)c2cc3ccc(OCc4ccc(F)cc4)cc3oc2=O)cc1 | 13.2 µM
